Measured values from ChEMBL document CHEMBL4689842, “EUbOPEN Chemogenomics Library wave 1” (2021).

Key:
HEK-293T = test: Multiplex assay against HEK293T; assay type: toxicity, cell-based; details: human;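 on Population Tubulin-Different-Phenotype (%): share of the cells with healthy nuclei that show this phenotype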
Method in brief: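 Values for tubulin, mitochondrial-mass and membrane-permeability phenotypes are per cents of cells with healthy nuclei. These cells were identified by CellPathfinder machine-learning gating of live cells that had been stained at seeding with Hoechst33342, BioTracker Green Microtubule Cytoskeleton Dye, MitoTracker Red and Annexin V Alexa Fluor 680 and imaged on a CQ1 microscope at 37°C and 5% CO2 after compound addition. The gating first set Hoechst high-intensity objects apart from normal cells, then split normal cells into healthy, pyknosed or fragmented nuclei, and pyknosed cells into mitotic or apoptotic.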

Fibroblast = test: Incucyte cell viability with human fibroblast; assay type: toxicity, cell-based; details: 10 µM, compound concentration 10 uM; further: filed as whole numbers so only -1 and 0 and 1 occur
[1] = 12 h, 1 µM, compound concentration 1 uM, replicate 1
[2] = 12 h, 1 µM, compound concentration 1 uM, replicate 2
[3] = 12 h, 10 µM, compound concentration 10 uM, replicate 1
[4] = 12 h, 10 µM, compound concentration 10 uM, replicate 2
[5] = 24 h, 1 µM, compound concentration 1 uM, replicate 1
[6] = 24 h, 1 µM, compound concentration 1 uM, replicate 2
[7] = 24 h, 10 µM, compound concentration 10 uM, replicate 1
[8] = 24 h, 10 µM, compound concentration 10 uM, replicate 2

With `Cc1cn(-c2cc(NC(=O)c3ccc4c(c3)CN(c3cncnc3)C[C@@H]4C)cc(C(F)(F)F)c2)cn1` the “Population Apoptotic (%)” value (HEK-293T; [1]) was 15%, the “Population Fragmented Nuclei (%)” value (HEK-293T; [1]) was 25% and the “Population Healthy Nuclei (%)” value (HEK-293T; [1]) was 52%. The “Population Hoechst High Intensity Objects (%)” value (HEK-293T; [1]) was 20%, the “Population Membrane Permeable-Phenotype (%)” value (HEK-293T; [1]) was 5% and the “Population Mitochondria Different-Phenotype (%)” value (HEK-293T; [1]) was 6%. For the same molecule, the “Population Mitotic Cells (%)” value (HEK-293T; [1]) was 84%, the “Population Normal (%)” value (HEK-293T; [1]) was 79% and the “Population Pyknosed Nuclei (%)” value (HEK-293T; [1]) was 22%. The “Population Tubulin-Different-Phenotype (%)” value (HEK-293T; [1]) was 4%, the “Total Cell Count” value (HEK-293T; [1]) was 536 and the “Population Apoptotic (%)” value (HEK-293T; [2]) was 8%. The “Population Fragmented Nuclei (%)” value (HEK-293T; [2]) was 6%, the “Population Healthy Nuclei (%)” value (HEK-293T; [2]) was 87% and the “Population Hoechst High Intensity Objects (%)” value (HEK-293T; [2]) was 3%. The “Population Membrane Permeable-Phenotype (%)” value (HEK-293T; [2]) was 2%, the “Population Mitochondria Different-Phenotype (%)” value (HEK-293T; [2]) was 8% and the “Population Mitotic Cells (%)” value (HEK-293T; [2]) was 91%. The “Population Normal (%)” value (HEK-293T; [2]) was 96%, the “Population Pyknosed Nuclei (%)” value (HEK-293T; [2]) was 5% and the “Total Cell Count” value (HEK-293T; [2]) was 1397. The “Population Apoptotic (%)” value (HEK-293T; [3]) was 17%, the “Population Fragmented Nuclei (%)” value (HEK-293T; [3]) was 17% and the “Population Healthy Nuclei (%)” value (HEK-293T; [3]) was 62%. The “Population Hoechst High Intensity Objects (%)” value (HEK-293T; [3]) was 13%, the “Population Membrane Permeable-Phenotype (%)” value (HEK-293T; [3]) was 12% and the “Population Mitochondria Different-Phenotype (%)” value (HEK-293T; [3]) was 6%. For the same molecule, the “Population Mitotic Cells (%)” value (HEK-293T; [3]) was 82%, the “Population Normal (%)” value (HEK-293T; [3]) was 86% and the “Population Pyknosed Nuclei (%)” value (HEK-293T; [3]) was 20%. The “Population Tubulin-Different-Phenotype (%)” value (HEK-293T; [3]) was 37%, the “Total Cell Count” value (HEK-293T; [3]) was 653 and the “Population Apoptotic (%)” value (HEK-293T; [4]) was 16%. For the same molecule, the “Population Fragmented Nuclei (%)” value (HEK-293T; [4]) was 5%, the “Population Healthy Nuclei (%)” value (HEK-293T; [4]) was 88% and the “Population Hoechst High Intensity Objects (%)” value (HEK-293T; [4]) was 4%. For the same molecule, the “Population Membrane Permeable-Phenotype (%)” value (HEK-293T; [4]) was 5%, the “Population Mitochondria Different-Phenotype (%)” value (HEK-293T; [4]) was 24% and the “Population Mitotic Cells (%)” value (HEK-293T; [4]) was 83%. The “Population Normal (%)” value (HEK-293T; [4]) was 95%, the “Population Pyknosed Nuclei (%)” value (HEK-293T; [4]) was 5% and the “Population Tubulin-Different-Phenotype (%)” value (HEK-293T; [4]) was 40%. The “Total Cell Count” value (HEK-293T; [4]) was 1483, the “Population Apoptotic (%)” value (HEK-293T; [5]) was 23% and the “Population Fragmented Nuclei (%)” value (HEK-293T; [5]) was 16%. The “Population Healthy Nuclei (%)” value (HEK-293T; [5]) was 72%, the “Population Hoechst High Intensity Objects (%)” value (HEK-293T; [5]) was 15% and the “Population Membrane Permeable-Phenotype (%)” value (HEK-293T; [5]) was 9%. The “Population Mitochondria Different-Phenotype (%)” value (HEK-293T; [5]) was 3%, the “Population Mitotic Cells (%)” value (HEK-293T; [5]) was 76% and the “Population Normal (%)” value (HEK-293T; [5]) was 84%. The “Population Pyknosed Nuclei (%)” value (HEK-293T; [5]) was 11%, the “Population Tubulin-Different-Phenotype (%)” value (HEK-293T; [5]) was 3% and the “Total Cell Count” value (HEK-293T; [5]) was 545. For the same molecule, the “Population Apoptotic (%)” value (HEK-293T; [6]) was 6%, the “Population Fragmented Nuclei (%)” value (HEK-293T; [6]) was 15% and the “Population Healthy Nuclei (%)” value (HEK-293T; [6]) was 81%. The “Population Hoechst High Intensity Objects (%)” value (HEK-293T; [6]) was 2%, the “Population Membrane Permeable-Phenotype (%)” value (HEK-293T; [6]) was 5% and the “Population Mitochondria Different-Phenotype (%)” value (HEK-293T; [6]) was 2%. The “Population Mitotic Cells (%)” value (HEK-293T; [6]) was 93%, the “Population Normal (%)” value (HEK-293T; [6]) was 97% and the “Population Pyknosed Nuclei (%)” value (HEK-293T; [6]) was 2%. The “Population Tubulin-Different-Phenotype (%)” value (HEK-293T; [6]) was 5%, the “Total Cell Count” value (HEK-293T; [6]) was 2221 and the “Population Apoptotic (%)” value (HEK-293T; [7]) was 15%. For the same molecule, the “Population Fragmented Nuclei (%)” value (HEK-293T; [7]) was 16%, the “Population Healthy Nuclei (%)” value (HEK-293T; [7]) was 73% and the “Population Hoechst High Intensity Objects (%)” value (HEK-293T; [7]) was 12%. For the same molecule, the “Population Membrane Permeable-Phenotype (%)” value (HEK-293T; [7]) was 29%, the “Population Mitochondria Different-Phenotype (%)” value (HEK-293T; [7]) was 6% and the “Population Mitotic Cells (%)” value (HEK-293T; [7]) was 84%. For the same molecule, the “Population Normal (%)” value (HEK-293T; [7]) was 87%, the “Population Pyknosed Nuclei (%)” value (HEK-293T; [7]) was 10% and the “Population Tubulin-Different-Phenotype (%)” value (HEK-293T; [7]) was 54%. The “Total Cell Count” value (HEK-293T; [7]) was 740, the “Population Apoptotic (%)” value (HEK-293T; [8]) was 8% and the “Population Fragmented Nuclei (%)” value (HEK-293T; [8]) was 12%. For the same molecule, the “Population Healthy Nuclei (%)” value (HEK-293T; [8]) was 84%, the “Population Hoechst High Intensity Objects (%)” value (HEK-293T; [8]) was 3% and the “Population Membrane Permeable-Phenotype (%)” value (HEK-293T; [8]) was 14%. For the same molecule, the “Population Mitochondria Different-Phenotype (%)” value (HEK-293T; [8]) was 7%, the “Population Mitotic Cells (%)” value (HEK-293T; [8]) was 91% and the “Population Normal (%)” value (HEK-293T; [8]) was 96%. The “Population Pyknosed Nuclei (%)” value (HEK-293T; [8]) was 3%, the “Population Tubulin-Different-Phenotype (%)” value (HEK-293T; [8]) was 55% and the “Total Cell Count” value (HEK-293T; [8]) was 2031. For the same molecule, the “Growth Rate” value (Fibroblast; 0 h, replicate number 2, timepoint 0 hours) was 0, the “Growth Rate” value (Fibroblast; 6 h, replicate number 1, timepoint 6 hours) was 0 and the “Growth Rate” value (Fibroblast; 12 h, replicate number 1, timepoint 12 hours) was 0. For the same molecule, the “Growth Rate” value (Fibroblast; 12 h, replicate number 2, timepoint 12 hours) was 1, the “Growth Rate” value (Fibroblast; 18 h, replicate number 1, timepoint 18 hours) was 0 and the “Growth Rate” value (Fibroblast; 24 h, replicate number 1, timepoint 24 hours) was 0.
